Legend:
SUD4 = assay: Cytotoxicity against human SU-DHL-4 cells assessed as reduction in cell viability measured after 24 hrs by CellTiter-Glo luminescent assay; format: functional, cell-based; settings: SU-DHL-4, 24 h
Method in brief: (§1)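 High-throughput viability screen of test agents across a panel of 22 cancerous and noncancerous human cell lines. Viability was read by CellTiter-Glo luminescence.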

PSN1 = assay: Cytotoxicity against human PSN1 cells assessed as reduction in cell viability measured after 24 hrs by CellTiter-Glo luminescent assay; format: functional, cell-based; settings: PSN1, 24 h; method in brief: as §1
[1] = Inhibition of IKKalpha/IKKbeta in human HEK293T cells transfected with firefly luciferase gene assessed as inhibition of TNF-alpha-stimulated NF-kappaB signalling preincubated for 1 hr followed by TNF alpha stimulation measured after 3 hrs by luciferase reporter gene assay; format: cell-based; settings: HEK-293T
Method in brief: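 Commercial NF-κB-driven luciferase reporter assay in HEK 293T cells stimulated with TNFα. EC50 was derived from the luminescence readout.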

NCI-H446 = assay: Cytotoxicity against human NCI-H446 cells assessed as reduction in cell viability measured after 24 hrs by CellTiter-Glo luminescent assay; format: functional, cell-based; settings: NCI-H446, 24 h; method in brief: as §1
[2] = Cytotoxicity against human Hs895SK cells assessed as reduction in cell viability measured after 24 hrs by CellTiter-Glo luminescent assay; format: cell-based; settings: Hs 895.Sk; method in brief: as §1
RCK8 = assay: Cytotoxicity against human RC-K8 cells assessed as reduction in cell viability measured after 24 hrs by CellTiter-Glo luminescent assay; format: functional, cell-based; settings: RCK8, 24 h; method in brief: as §1
[3] = Cytotoxicity against human Hs578Bst cells assessed as reduction in cell viability measured after 24 hrs by CellTiter-Glo luminescent assay; format: cell-based; method in brief: as §1
HCC1599 = assay: Cytotoxicity against human HCC1599 cells assessed as reduction in cell viability measured after 24 hrs by CellTiter-Glo luminescent assay; format: functional, cell-based; settings: HCC1599, 24 h; method in brief: as §1
[4] = Cytotoxicity against human Hs895T cells assessed as reduction in cell viability measured after 24 hrs by CellTiter-Glo luminescent assay; format: functional, cell-based; method in brief: as §1
HEK-293T = assay: Cytotoxicity against human HEK293T cells assessed as reduction in cell viability measured after 24 hrs by CellTiter-Glo luminescent assay; format: cell-based; method in brief: as §1
CA46 = assay: Cytotoxicity against human CA46 cells assessed as reduction in cell viability measured after 24 hrs by CellTiter-Glo luminescent assay; format: functional, cell-based; settings: CA46, 24 h; method in brief: as §1
Hs-578T = assay: Cytotoxicity against human Hs-578T cells assessed as reduction in cell viability measured after 24 hrs by CellTiter-Glo luminescent assay; format: functional, cell-based; method in brief: as §1
[5] = Cytotoxicity against human Hs888Lu cells assessed as reduction in cell viability measured after 24 hrs by CellTiter-Glo luminescent assay; format: cell-based; method in brief: as §1
[6] = Toxicity in po dosed rat; format: organism-based; settings: in vivo

Structure (SMILES)	EC50 [1] [µM]	IC50 (SUD4) [µM]	IC50 (PSN1) [µM]	IC50 (NCI-H446) [µM]	IC50 [2] [µM]	IC50 (RCK8) [µM]	IC50 [3] [µM]	IC50 (HCC1599) [µM]	IC50 [4] [µM]	IC50 (HEK-293T) [µM]	IC50 (CA46) [µM]	IC50 (Hs-578T) [µM]	IC50 [5] [µM]	EC50 (SUD4) [µM]	EC50 (NCI-H446) [µM]	EC50 (RCK8) [µM]	EC50 (HCC1599) [µM]	EC50 (HEK-293T) [µM]	EC50 (CA46) [µM]	EC50 (Hs-578T) [µM]	further results
C=C1C[C@]23C[C@@]1(O)CC[C@H]2[C@@]12C=C[C@H](O)[C@@](C)(C(=O)O1)[C@H]2[C@@H]3C(=O)O [GIBBERELLIN A3]	> 100	> 10	> 10	> 10	> 10	> 10	> 10	> 10	> 10	> 10	> 10	> 10	> 10								LD50 [6]: 6300 mg/kg
C=C1C(=O)[C@@]2(C)CC[C@H]3c4cccc(C)c4[C@H](C(=O)OC)[C@@]13C2	22		> 10		> 10				> 10				> 10	0.62	2.1	0.97	1.4	2.9	2.5	5.2	EC50 [3]: 10 µM
COC(=O)[C@H]1c2c(C)cccc2[C@H]2CC[C@@]3(C)C[C@]21CC3=O	> 100	> 10	> 10	> 10	> 10	> 10	> 10	> 10	> 10	> 10	> 10	> 10	> 10								

Now from value to compound, other results behind:

EC50 [1] [µM]	Structure (SMILES)	IC50 (SUD4) [µM]	IC50 (PSN1) [µM]	IC50 (NCI-H446) [µM]	IC50 [2] [µM]	IC50 (RCK8) [µM]	IC50 [3] [µM]	IC50 (HCC1599) [µM]	IC50 [4] [µM]	IC50 (HEK-293T) [µM]	IC50 (CA46) [µM]	IC50 (Hs-578T) [µM]	IC50 [5] [µM]	EC50 (SUD4) [µM]	EC50 (NCI-H446) [µM]	EC50 (RCK8) [µM]	EC50 (HCC1599) [µM]	EC50 (HEK-293T) [µM]	EC50 (CA46) [µM]	EC50 (Hs-578T) [µM]	further results
> 100	C=C1C[C@]23C[C@@]1(O)CC[C@H]2c1cc(Br)c(O)c(C)c1[C@@H]3C(=O)OC	> 10	> 10	> 10	> 10	> 10	> 10	> 10	> 10	> 10	> 10	> 10	> 10								
1.7	C=C1C(=O)[C@]23C[C@@]1(O)CC[C@H]2[C@@]12C=CC(=O)[C@@](C)(C(=O)O1)[C@H]2[C@@H]3C(=O)OC		> 10		> 10		> 10		> 10				> 10	< 0.04	< 0.04	0.072	0.83	7.1	0.88	5.2	

Reference: ChEMBL document CHEMBL4725436, “Gibberellin JRA-003: A Selective Inhibitor of Nuclear Translocation of IKKα” (ACS Med Chem Lett, 2020)
